{"data": "Assay results from different studies", "note": "Each line is one published result; the experiments were not run side by side."}
{"Structure (SMILES)": "Cc1ncc2n1-c1ccc(Cl)cc1C(c1ccccc1F)=NC2", "assay": "metabolic stability", "system": "human, liver microsomes", "setting": "1 µM, 30 min", "quantity": "compound remaining", "result": "< 7%"}
{"Structure (SMILES)": "O=c1ccc2cc(O)c(OCCCCCn3ccnc3)cc2o1", "tested on": "HepG2.2.15", "assay": "cell growth or viability, MTT", "setting": "9 days", "quantity": "CC50", "result": "140 µM"}
{"Structure (SMILES)": "C#Cc1ccc2c(c1)C(c1ccccc1F)=N[C@@H](C)c1c(C(=O)OCC(F)(F)F)ncn1-2", "assay": "metabolic stability", "system": "human, liver microsomes", "setting": "10 min", "quantity": "compound remaining", "result": "< 5%"}
{"Structure (SMILES)": "Cc1nccn1CCCCOc1cc2oc(=O)ccc2cc1O", "tested on": "HepG2.2.15", "assay": "cell growth or viability, MTT", "setting": "9 days", "quantity": "CC50", "result": "> 648 µM"}
{"Structure (SMILES)": "Cc1nc(C(=O)N2CCC[C@H]2C(=O)N[C@@H](CCC2CCCCC2)C(=O)N[C@@H](CC(C)C)C(=O)NC(C)(C)C(=O)N[C@@H](CC(C)C)C(=O)N(C)[C@@H](CC(C)C)C(=O)NC(C)(C)C(=O)NC(C)(C)C(=O)NCCC(=O)NC2(CN(C)C)CCC2)co1", "tested on": "L6", "assay": "cell growth or viability, resazurin", "setting": "68 h", "quantity": "IC50", "result": "> 8.45 µM"}
{"Structure (SMILES)": "Cc1ncc2n1-c1ccc(Cl)cc1C(c1ccccc1F)=NC2", "assay": "metabolic stability", "system": "human, hepatocytes", "setting": "1 µM, 4 h", "quantity": "compound remaining", "result": "26%"}
{"Structure (SMILES)": "COc1cc([C@@H]2c3cc4c(cc3[C@H](O)[C@H]3COC(=O)[C@H]23)OCO4)cc(OC)c1OC", "tested on": "L6", "assay": "cell growth or viability, resazurin", "setting": "70 h", "quantity": "IC50", "result": "0.05 µM"}
{"Structure (SMILES)": "CCOC(=O)c1ncn2c1[C@H](C)N=C(c1ccccc1F)c1cc(C3CC3)ccc1-2", "assay": "metabolic stability", "system": "human, liver microsomes", "setting": "20 min", "quantity": "compound remaining", "result": "< 5%"}
{"Structure (SMILES)": "N=c1c2c(-c3ccccc3)c(-c3ccccc3)n(Cc3ccccc3)c2ncn1[C@H]1CC[C@H](O)CC1", "assay": "metabolic stability", "system": "human, hepatocytes", "setting": "1 µM, 4 h", "quantity": "compound remaining", "result": "86%"}
{"Structure (SMILES)": "COc1cc([C@@H]2c3cc4c(cc3[C@H](O)[C@H]3COC(=O)[C@H]23)OCO4)cc(OC)c1OC", "tested on": "L6", "assay": "cell growth or viability, resazurin", "setting": "72 h", "quantity": "IC50", "result": "0.169 µM"}
